Experimental data from PMC7474130 (Journal of Pharmaceutical Analysis, 2020).
Read-outs that look alike come from different tables or passages of the source.

Key:
[1] = format: in vivo, Male Sprague-Dawley (SD) rats; conditions: for Cmax / half-life: male, Sprague-Dawley, rat, po, 6.8 g/kg
Summary of the method: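 Untreated male SD rats (220 ± 20 g; six) were housed at 25 ± 3 °C and 45 ± 5% humidity with free access to food and water. Plasma was analysed by UHPLC-Q-Orbitrap-MS (IS, 1/concentration2-weighted calibration), with non-compartmental analysis.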

[2] = Stability of analytes in rat plasma under different storage conditions; format: in vitro ADME
Summary of the method: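 Blank rat plasma spiked at three QC concentrations, five replicates each. Plasma (100 μL) was precipitated with three volumes of acetonitrile plus IS, vortexed 5 min, centrifuged at 13,000 × g for 10 min at 4 °C, then dried under nitrogen. It was reconstituted in initial mobile phase and re-centrifuged. Extracts were held in the auto-sampler at 4 °C, then 3 μL injected. Quantitation used analyte/IS peak-area ratios on a 1/concentration2-weighted linear calibration.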

[3] = format: in vivo, Male Sprague-Dawley (SD) rats; conditions: plasma; for AUC0-t / AUC0-∞: IM rats, oral ZSS aqueous extract 6.8 g/kg, mean ± SD, n = 6; for Cmax / Tmax / half-life: male, Sprague-Dawley, rat, po, 6.8 g/kg
Summary of the method: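 Male SD rats (220 ± 20 g) made insomniac with PCPA 400 mg/kg i.p. daily for three days (suspended in 0.5% CMC-Na); six rats. Plasma (3500 × g, 10 min, 4 °C) was held at −80 °C. Analysis used UHPLC-Q-Orbitrap-MS with internal standards and non-compartmental parameters.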

[4] = NC rats, oral ZSS aqueous extract 6.8 g/kg, plasma, mean ± SD, n = 6
[5] = extracted plasma QC samples, 4 °C for 12 h (auto-sampler), high QC level
[6] = extracted plasma QC samples, 4 °C for 12 h (auto-sampler), low QC level
[7] = extracted plasma QC samples, 4 °C for 12 h (auto-sampler), middle QC level
[8] = rat plasma, Frozen for 30 days (−80 °C), high QC level
[9] = rat plasma, Frozen for 30 days (−80 °C), low QC level
[10] = rat plasma, Frozen for 30 days (−80 °C), middle QC level
[11] = rat plasma, Three freeze-thaw cycles, high QC level
[12] = rat plasma, Three freeze-thaw cycles, low QC level
[13] = rat plasma, Three freeze-thaw cycles, middle QC level

COc1ccc2c(c1O)-c1c(O)c(OC)cc3c1[C@H](C2)[N+](C)(C)CC3 [Magnoflorine, magnoflorine]
AUC0-t [1, 4]: 54.56 ± 21.90 μg/L･h | AUC0-∞ [1, 4]: 69.51 ± 28.52 μg/L･h | Cmax ([1]; plasma): 0.0406 ± 0.0127 µg/mL | half-life ([1]; plasma): 190 ± 118 min | Stability, Accuracy (RE, %) [2, 5]: 11.25% | Stability, Accuracy (RE, %) [2, 6]: −4.56% | Stability, Accuracy (RE, %) [2, 7]: −11.99% | Stability, Accuracy (RE, %) [2, 8]: 9.01% | Stability, Accuracy (RE, %) [2, 9]: −14.77% | Stability, Accuracy (RE, %) [2, 10]: 0.05% | Stability, Accuracy (RE, %) [2, 11]: 8.06% | Stability, Accuracy (RE, %) [2, 12]: −5.49% | Stability, Accuracy (RE, %) [2, 13]: 5.31% | AUC0-t [3]: 45.13 ± 24.46 μg/L･h | AUC0-∞ [3]: 51.87 ± 23.75 μg/L･h | Cmax [3]: 0.0351 ± 0.0137 µg/mL | Tmax [3]: 12 ± 4.2 min | half-life [3]: 161 ± 76.8 min

COc1cc2oc(-c3ccc(O)cc3)cc(=O)c2c(O)c1[C@@H]1O[C@H](CO)[C@@H](O)[C@H](O)[C@H]1O [swertisin]
concentration in rat plasma ([1]; after oral administration of ZSS aqueous extract): too low for detection | content in bile and feces ([1]; after oral administration of ZSS aqueous extract, data not open): high content

COc1cc2c(cc1O)C(Cc1ccc(O)cc1)NCC2 (stereo not drawn) [Coclaurine, coclaurine]
AUC0-t [1, 4]: 1.08 ± 0.30 μg/L･h | AUC0-∞ [1, 4]: 1.13 ± 0.27 μg/L･h | Tmax [1, 4]: 16.2 ± 5.4 min | Cmax ([1]; plasma): 0.00198 ± 0.00082 µg/mL | half-life ([1]; plasma): 27 ± 10.2 min | Stability, Accuracy (RE, %) [2, 5]: 7.71% | Stability, Accuracy (RE, %) [2, 6]: 14.88% | Stability, Accuracy (RE, %) [2, 7]: 3.35% | Stability, Accuracy (RE, %) [2, 8]: −1.99% | Stability, Accuracy (RE, %) [2, 9]: 14.76% | Stability, Accuracy (RE, %) [2, 10]: 9.58% | Stability, Accuracy (RE, %) [2, 11]: 8.75% | Stability, Accuracy (RE, %) [2, 12]: 11.85% | Stability, Accuracy (RE, %) [2, 13]: 9.48% | AUC0-t [3]: 0.91 ± 0.26 μg/L･h | AUC0-∞ [3]: 0.93 ± 0.28 μg/L･h | Cmax [3]: 0.00248 ± 0.00098 µg/mL | Tmax [3]: 13.8 ± 5.4 min | half-life [3]: 24.6 ± 16.8 min
